According to ChEMBL document CHEMBL1914299, “Synthesis and antitumor activity of β-carboline 3-(substituted-carbohydrazide) derivatives” (Bioorg Med Chem, 2011):
pIC50: −log10 of the molar value.

What was measured:
Format in all cases: functional, cell-based
NCI-H460 = test: Antitumor activity against human NCI-H460 cells by SRB colorimetric assay
In short: (§1)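 NCI sulforhodamine B colorimetric growth assay in 96-well plates. Each compound tested at four concentrations in 10-fold dilutions. Doxorubicin as positive control. IC50 taken from concentration–response curves as the concentration giving 50% reduction in cell growth versus untreated control cells.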

UACC-62 = test: Antitumor activity against human UACC62 cells by SRB colorimetric assay; in short: as §1
MCF7 = test: Antitumor activity against human MCF7 cells by SRB colorimetric assay; in short: as §1
786-0 = test: Antitumor activity against human 786-0 cells by SRB colorimetric assay; in short: as §1
[1] = Antitumor activity against human PCO3 cells by SRB colorimetric assay; in short: as §1
OVCAR = test: Antitumor activity against human OVCAR cells by SRB colorimetric assay; in short: as §1
K562 = test: Antitumor activity against human K562 cells by SRB colorimetric assay; in short: as §1
HT-29 = test: Antitumor activity against human HT-29 cells by SRB colorimetric assay; in short: as §1

pIC50 (NCI-H460) | pIC50 (MCF7) | pIC50 (786-0) | pIC50 (OVCAR) | pIC50 (K562) | pIC50 (HT-29) | SMILES | pIC50 (UACC-62) | pIC50 [1]
< 4.00 | < 4.00 | 5.91 | < 4.00 | < 4.00 | < 4.00 | CN(C)c1ccc(/C=N/NC(=O)c2cc3c4ccccc4n(C)c3c(-c3cccc([N+](=O)[O-])c3)n2)cc1 | < 4.00 | < 4.00
4.86 | 4.60 | 4.52 | 5.69 | 4.84 | 4.73 | O=C(N/N=C/c1ccccc1)c1cc2c([nH]c3ccccc32)c(-c2ccc([N+](=O)[O-])cc2)n1 | 4.93 | 4.80
< 4.00 | 4.12 | < 4.00 | 4.12 | < 4.00 | < 4.00 | CN(C)c1ccc(/C=N/NC(=O)c2cc3c([nH]c4ccccc43)c(-c3ccccc3)n2)cc1 | 4.06 | 4.06
< 4.00 | < 4.00 | < 4.00 | < 4.00 | < 4.00 | < 4.00 | COc1ccc(-c2nc(C(=O)N/N=C/c3ccc([N+](=O)[O-])cc3)cc3c2[nH]c2ccccc23)cc1 | < 4.00 | < 4.00
< 4.00 | < 4.00 | < 4.00 | < 4.00 | < 4.00 | < 4.00 | O=C(NN=C1CCCC1)c1cc2c([nH]c3ccccc32)c(-c2cccc([N+](=O)[O-])c2)n1 | < 4.00 | < 4.00
4.70 | 5.05 | 5.36 | 5.90 | 5.37 | 5.36 | O=C(N/N=C/c1ccccc1)c1cc2c([nH]c3ccccc32)c(-c2ccc(O)cc2)n1 | 5.50 | 5.65
5.34 | 5.21 | 5.67 | 5.55 | 5.84 | 5.90 | O=C(N/N=C/c1ccccc1Cl)c1cc2c([nH]c3ccccc32)c(-c2ccccc2)n1 | 5.67 | 5.60
5.66 | 5.15 | 5.49 | 5.74 | 5.78 | 5.77 | O=C(N/N=C/c1ccccc1Cl)c1cc2c([nH]c3ccccc32)c(-c2ccc(O)cc2)n1 | 5.81 | 5.69
< 4.00 | < 4.00 | < 4.00 | < 4.00 | < 4.00 | < 4.00 | COc1ccc(-c2nc(C(=O)NN=C3CCCC3)cc3c2[nH]c2ccccc23)cc1 | 4.12 | < 4.00
< 4.00 | 4.59 | 4.14 | < 4.00 | < 4.00 | < 4.00 | O=C(NN=C1CCCCC1)c1cc2c([nH]c3ccccc32)c(-c2ccc([N+](=O)[O-])cc2)n1 | < 4.00 | < 4.00
< 4.00 | < 4.00 | 5.86 | < 4.00 | < 4.00 | < 4.00 | COc1ccc(-c2nc(C(=O)N/N=C/c3ccccc3)cc3c4ccccc4n(C)c23)cc1 | < 4.00 | < 4.00
4.59 | 4.78 | 4.58 | 4.39 | 4.63 | 4.45 | CC(C)=NNC(=O)c1cc2c([nH]c3ccccc32)c(-c2ccc(N(C)C)cc2)n1 | 4.99 | 4.72
4.70 | 4.85 | 4.79 | 4.58 | 5.17 | 4.70 | CC(C)=NNC(=O)c1cc2c([nH]c3ccccc32)c(-c2ccccc2)n1 | 4.99 | 4.81
< 4.00 | < 4.00 | < 4.00 | < 4.00 | < 4.00 | < 4.00 | Cn1c2ccccc2c2cc(C(=O)N/N=C/c3ccccc3Cl)nc(-c3ccccc3)c21 | < 4.00 | < 4.00
< 4.00 | < 4.00 | < 4.00 | < 4.00 | 4.06 | < 4.00 | O=C(NN=C1CCCCC1)c1cc2c([nH]c3ccccc32)c(-c2cccc([N+](=O)[O-])c2)n1 | < 4.00 | < 4.00
4.42 | 4.74 | 5.56 | 5.34 | 5.20 | 5.41 | O=C(N/N=C/c1ccccc1Cl)c1cc2c([nH]c3ccccc32)c(-c2ccc([N+](=O)[O-])cc2)n1 | 5.60 | 4.74
< 4.00 | 4.85 | < 4.00 | < 4.00 | < 4.00 | < 4.00 | COc1ccc(-c2nc(C(=O)N/N=C/c3ccccc3Cl)cc3c4ccccc4n(C)c23)cc1 | < 4.00 | < 4.00

pIC50 (NCI-H460) | pIC50 (MCF7) | pIC50 (786-0) | pIC50 (OVCAR) | pIC50 (K562) | pIC50 (HT-29) | SMILES | pIC50 (UACC-62) | pIC50 [1]
< 4.00 | < 4.00 | < 4.00 | < 4.00 | < 4.00 | < 4.00 | CC(C)=NNC(=O)c1cc2c([nH]c3ccccc32)c(-c2ccc([N+](=O)[O-])cc2)n1 | < 4.00 | < 4.00
< 4.00 | < 4.00 | 4.15 | < 4.00 | < 4.00 | < 4.00 | COc1ccc(-c2nc(C(=O)NN=C(C)C)cc3c2[nH]c2ccccc23)cc1O | < 4.00 | < 4.00
< 4.00 | 4.11 | < 4.00 | < 4.00 | < 4.00 | < 4.00 | O=C(NN=C1CCCC1)c1cc2c([nH]c3ccccc32)c(-c2ccc(O)cc2)n1 | < 4.00 | < 4.00
4.70 | 5.04 | 4.73 | 4.89 | 4.99 | 4.86 | COc1ccc(-c2nc(C(=O)NN=C3CCCCC3)cc3c2[nH]c2ccccc23)cc1 | 4.93 | 4.99
< 4.00 | < 4.00 | < 4.00 | < 4.00 | < 4.00 | < 4.00 | O=C(NN=C1CCCC1)c1cc2c([nH]c3ccccc32)c(-c2ccc([N+](=O)[O-])cc2)n1 | < 4.00 | < 4.00
< 4.00 | < 4.00 | < 4.00 | < 4.00 | < 4.00 | – | CN(C)c1ccc(-c2nc(C(=O)NN=C3CCCCC3)cc3c2[nH]c2ccccc23)cc1 | < 4.00 | < 4.00
5.29 | 4.67 | 4.53 | 4.84 | 5.37 | 4.82 | O=C(N/N=C/c1ccc([N+](=O)[O-])cc1)c1cc2c([nH]c3ccccc32)c(-c2ccccc2)n1 | 5.32 | 5.07
< 4.00 | 4.91 | 5.02 | 4.29 | 5.43 | 5.41 | O=C(N/N=C/c1ccc([N+](=O)[O-])cc1)c1cc2c([nH]c3ccccc32)c(-c2ccc(O)cc2)n1 | 5.35 | 4.89
4.54 | 4.85 | 4.77 | < 4.00 | 4.17 | 4.81 | O=C(N/N=C/c1ccccc1Cl)c1cc2c([nH]c3ccccc32)c(-c2cccc([N+](=O)[O-])c2)n1 | 4.45 | 4.78
< 4.00 | < 4.00 | < 4.00 | < 4.00 | < 4.00 | < 4.00 | COc1ccc(-c2nc(C(=O)NN=C(C)C)cc3c2[nH]c2ccccc23)cc1 | 4.39 | < 4.00
4.42 | 4.61 | 4.61 | < 4.00 | 4.74 | < 4.00 | CC(C)=NNC(=O)c1cc2c([nH]c3ccccc32)c(-c2ccc(O)cc2)n1 | 4.45 | 4.71
4.16 | < 4.00 | < 4.00 | 5.90 | < 4.00 | < 4.00 | CN(C)c1ccc(/C=N/NC(=O)c2cc3c([nH]c4ccccc43)c(-c3ccc(O)cc3)n2)cc1 | 4.05 | –
4.45 | 4.15 | < 4.00 | < 4.00 | < 4.00 | < 4.00 | COc1ccc(/C=N/NC(=O)c2cc3c([nH]c4ccccc43)c(-c3ccc(OC)cc3)n2)cc1 | 4.04 | < 4.00
5.84 | 4.98 | 5.60 | 5.13 | 5.60 | 5.90 | COc1ccc(-c2nc(C(=O)N/N=C/c3ccccc3Cl)cc3c2[nH]c2ccccc23)cc1 | 5.25 | 5.34
< 4.00 | 4.57 | < 4.00 | 4.19 | 4.66 | 4.41 | CC(C)=NNC(=O)c1cc2c([nH]c3ccccc32)c(-c2ccccc2Cl)n1 | 4.72 | 4.59
< 4.00 | < 4.00 | 4.01 | < 4.00 | < 4.00 | – | COc1ccc(-c2nc(C(=O)NN=C3CCCC3)cc3c2[nH]c2ccccc23)cc1O | < 4.00 | < 4.00
5.01 | < 4.00 | 4.21 | 6.43 | 4.06 | 4.02 | COc1ccc(/C=N/NC(=O)c2cc3c([nH]c4ccccc43)c(-c3ccc(O)cc3)n2)cc1 | 5.41 | –
